Experimental data pooled from the literature.
Lines come from different studies, so protocols differ.
Target: Vascular endothelial growth factor receptor 1 (FLT1, Homo sapiens, UniProt P17948)

| SMILES | read-out | mode | technique | tested at | endpoint | result |
| --- | --- | --- | --- | --- | --- | --- |
| Cn1cc(-c2cccc(N3CCc4c(sc5c4CC(C)(C)C5)C3=O)c2CO)cc(Nc2ccncn2)c1=O | enzyme activity | inhibitor | – | 1 µM | inhibition | 2% |
| C#Cc1n[nH]c2c(-c3cn([C@@H](C)c4ccccc4)c(=O)[nH]c3=O)cc(F)cc12 | enzyme activity | inhibitor | – | 0.1 µM | inhibition | 1.9% |
| Cc1ncc(C)n2nc(/C=C/c3nc(N4CCCC4)cc(N4CCOCC4)n3)nc12 | enzyme activity | inhibitor | – | 10 µM | inhibition | -6% |
| COCc1c(-c2cc3cc(C)cc(OC)c3s2)c2c(N)ncnn2c1CN1CCNC(=O)C1 | cell-free assay | – | competition with immobilised ligand | 1 µM | inhibition | 91.7% |
| CC(C)(C)c1cc(C=C(C#N)C#N)cc(Br)c1O | enzyme activity | inhibitor | – | 0.5 µM | remaining activity | 92.5% |
| Cn1cc(-c2cc(F)cc(N3CCn4c(cc5c4CCCC5)C3=O)c2CO)cc(Nc2ccc(N3CCN(C4COC4)CC3)cn2)c1=O | enzyme activity | inhibitor | – | 0.1 µM | inhibition | 5% |
| O=C(Nc1cccnn1)N1CCN([C@@H]2CCOc3cc(C(F)(F)F)ccc32)CC1 | enzyme activity | inhibitor | – | 20 µM | inhibition | 2% |
| O=c1[nH]c2ccccc2n1C1CCN(Cc2ccc(-c3[nH]c4cc5ncnc5cc4nc3-c3ccccc3)cc2)CC1 | cell-free assay | – | – | 0.5 µM | remaining signal | 92.2% |
| C#Cc1n[nH]c2c(-c3cn([C@@H](C)c4ccccn4)c(=O)[nH]c3=O)cc(F)cc12 | enzyme activity | inhibitor | – | 0.1 µM | inhibition | 2% |
| Nc1ncc(-c2nc(N3CCOCC3)nc(N3CCOCC3)n2)c(C(F)F)n1 | cell-free assay | – | competition with immobilised ligand | 10 µM | remaining binding | 91% |
| Cn1cncc1[C@](O)(COc1ccc(C#N)cc1-c1ccc(OC(F)(F)F)cc1)c1ccc(C#N)cc1 | cell-free assay | – | competition with immobilised ligand | 1 µM | remaining binding | 98% |
| COc1ncccc1-c1cnn2ccc(N3CCN(C(=O)OC(C)C)CC3)nc12 | binding | – | competition with immobilised ligand | 1 µM | remaining binding | 100% |
